In ChEMBL document CHEMBL1128234, “Isothiocyanate-substituted benzyl ether opioid receptor ligands derived from 6 beta-naltrexol” (J Med Chem, 1995):

Legend:
[1] = molecular target: Kappa-type opioid receptor (Cavia porcellus) (UniProt P41144); assay: Irreversible binding affinity at Opioid receptor kappa 1 was evaluated as % of control specific binding remaining washed at concentration of 30 (nM) using [3H]U-69593 radioligand
Method in brief: (§1)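 Diluted guinea pig brain homogenate is exposed to ligand for 60 min at 25 °C; protected samples are first preincubated 15 min at 37 °C with 1 naloxone. Washed samples are diluted in ice-cold Tris pH 7.4, spun at 10000g for 15 min at 4 °C, then resuspended and incubated 15 min at 37 °C, twice. Read-out is standard radioligand binding, expressed as % of recovery-sample specific binding. Test ligands run in triplicate; reference averaged over three assays.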

[2] = molecular target: Mu-type opioid receptor (Cavia porcellus) (UniProt P97266); assay: Irreversible binding affinity at mu-receptor was evaluated as % of control specific binding remaining washed at concentration of 2.5 (nM) using [3H]DAMGO radioligand
Chain of Mu-type opioid receptor (Cavia porcellus) (P97266 whole entry): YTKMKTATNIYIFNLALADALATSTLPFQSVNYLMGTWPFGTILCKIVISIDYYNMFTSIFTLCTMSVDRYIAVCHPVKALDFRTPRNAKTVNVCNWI
Method in brief: (§2)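 Guinea pig brain homogenate (less cerebellum) in 0.05 M Trizma pH 7.4, diluted 1:60. It was incubated with ligand 60 min at 25 °C, then diluted in ice-cold buffer and centrifuged 10000g. Washed samples were resuspended in buffer, incubated 15 min at 37 °C and recentrifuged. Binding used 1.0 nM [3H]DAMGO for 60 min at 25 °C, with filtration and counting. Nonspecific binding was set with 10 µM naloxone. Triplicates; % specific binding was taken relative to recovery controls.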

[3] = molecular target: Mu-type opioid receptor (Cavia porcellus) (UniProt P97266); assay: Irreversible binding affinity at mu-receptor was evaluated as % of control specific binding remaining protected at concentration of 5 (nM) using [3H]-DAMGO radioligand; method in brief: as §1
[4] = molecular target: Kappa-type opioid receptor (Cavia porcellus) (UniProt P41144); assay: Irreversible binding affinity at Opioid receptor kappa 1 was evaluated as % of control specific binding remaining washed at concentration of 42 (nM) using [3H]U-69593 radioligand; method in brief: as §1
Mu-type opioid receptor = Mu-type opioid receptor (Cavia porcellus, UniProt P97266); assay: Inhibitory concentration was determined against Opioid receptor mu 1 using [3H]- DAMGO radioligand
Chain of Mu-type opioid receptor (P97266 whole entry): as above
Method in brief: (§3)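 Guinea pig brain (minus cerebellum) homogenate in 0.05 M Tris pH 7.4, diluted 1:60 (0.8-1.5 mg protein/ml). Ligand tested in duplicate at nine concentrations; 60 min at 25 °C. Nonspecific binding defined with naloxone. Filtration, ice-cold buffer rinse, scintillation counting.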

[5] = molecular target: Mu-type opioid receptor (Cavia porcellus) (UniProt P97266); assay: Irreversible binding affinity at mu-receptor was evaluated as % of control specific binding remaining protected at concentration of 2.5 (nM) using [3H]DAMGO radioligand; method in brief: as §1
[6] = molecular target: Kappa-type opioid receptor (Cavia porcellus) (UniProt P41144); assay: Irreversible binding affinity at Opioid receptor kappa 1 was evaluated as % of control specific binding remaining unwashed at concentration of 42 (nM) using [3H]U-69593 radioligand; method in brief: as §1
[7] = molecular target: Opioid receptors; mu/kappa/delta; assay: Inhibitory concentration was determined against Opioid receptors using [3H]- bremazocine radioligand; type: protein assay, Cavia porcellus; method in brief: as §3
[8] = molecular target: Kappa-type opioid receptor (Cavia porcellus) (UniProt P41144); assay: Irreversible binding affinity at Opioid receptor kappa 1 was evaluated as % of control specific binding remaining unwashed at concentration of 30 (nM) using [3H]U-69593 radioligand; method in brief: as §1
[9] = molecular target: Kappa-type opioid receptor (Cavia porcellus) (UniProt P41144); assay: Irreversible binding affinity at Opioid receptor kappa 1 was evaluated as % of control specific binding remaining protected at concentration of 30 (nM) using [3H]U-69593 radioligand; method in brief: as §1
[10] = molecular target: Kappa-type opioid receptor (Cavia porcellus, UniProt P41144); assay: Inhibitory concentration against Opioid receptor kappa 1 using [3H]- U-69,593 radioligand; method in brief: as §3
Chain of Kappa-type opioid receptor (P41144 whole entry): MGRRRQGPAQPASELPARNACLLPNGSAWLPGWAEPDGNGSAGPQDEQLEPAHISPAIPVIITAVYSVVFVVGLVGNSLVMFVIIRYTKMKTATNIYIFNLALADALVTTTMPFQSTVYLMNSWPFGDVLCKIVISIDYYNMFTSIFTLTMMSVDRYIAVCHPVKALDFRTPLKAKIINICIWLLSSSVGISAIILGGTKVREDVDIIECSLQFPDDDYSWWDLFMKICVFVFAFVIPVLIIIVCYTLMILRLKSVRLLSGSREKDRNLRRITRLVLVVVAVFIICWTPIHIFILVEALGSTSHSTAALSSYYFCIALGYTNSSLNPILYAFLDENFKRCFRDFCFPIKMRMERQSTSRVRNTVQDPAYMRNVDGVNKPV

[11] = molecular target: Mu-type opioid receptor (Cavia porcellus) (UniProt P97266); assay: Irreversible binding affinity at mu-receptor was evaluated as % of control specific binding remaining unwashed at concentration of 5 (nM) using [3H]DAMGO radioligand; method in brief: as §2
[12] = molecular target: Kappa-type opioid receptor (Cavia porcellus) (UniProt P41144); assay: Irreversible binding affinity at Opioid receptor kappa 1 was evaluated as % of control specific binding remaining protected at concentration of 42 (nM) using [3H]U-69593 radioligand; method in brief: as §1
[13] = molecular target: Mu-type opioid receptor (Cavia porcellus) (UniProt P97266); assay: Irreversible binding affinity at mu-receptor was evaluated as % of control specific binding remaining unwashed at concentration of 2.5 (nM) using [3H]DAMGO radioligand; method in brief: as §1
[14] = molecular target: Mu-type opioid receptor (Cavia porcellus) (UniProt P97266); assay: Irreversible binding affinity at mu-receptor was evaluated as % of control specific binding remaining washed at concentration of 5 (nM) using [3H]-DAMGO radioligand; method in brief: as §2
[15] = molecular target: Mu-type opioid receptor (Cavia porcellus) (UniProt P97266); assay: Irreversible binding affinity at mu-receptor was evaluated as % of control specific binding remaining washed at concentration of 10 (nM) using [3H]DAMGO radioligand Values from 3 separate assays (+/-10%)
[16] = Inhibitory concentration was determined against delta-opioid receptor using [3H]- DPDPE radioligand
[17] = molecular target: Mu-type opioid receptor (Cavia porcellus) (UniProt P97266); assay: Irreversible binding affinity at mu-receptor was evaluated as % of control specific binding remaining protected at concentration of 10 (nM) using [3H]DAMGO radioligand Values from 3 separate assays (+/-10%); method in brief: as §1
[18] = molecular target: Mu-type opioid receptor (Cavia porcellus) (UniProt P97266); assay: Irreversible binding affinity at mu-receptor was evaluated as % of control specific binding remaining unwashed at concentration of 10 (nM) using [3H]-DAMGO radioligand Values from 3 separate assays (+/-10%); method in brief: as §1
[19] = molecular target: Kappa-type opioid receptor (Cavia porcellus) (UniProt P41144); assay: Irreversible binding affinity at Opioid receptor kappa 1 was evaluated as % of control specific binding remaining protected at concentration of 20 (nM) using [3H]U-69593 radioligand; method in brief: as §1
[20] = molecular target: Kappa-type opioid receptor (Cavia porcellus) (UniProt P41144); assay: Irreversible binding affinity at Opioid receptor kappa 1 was evaluated as % of control specific binding remaining unwashed at concentration of 20 (nM) using [3H]U-69593 radioligand; method in brief: as §1
[21] = molecular target: Kappa-type opioid receptor (Cavia porcellus) (UniProt P41144); assay: Irreversible binding affinity at Opioid receptor kappa 1 was evaluated as % of control specific binding remaining washed at concentration of 20 (nM) using [3H]U-69593 radioligand; method in brief: as §1

Chain of Kappa-type opioid receptor (Cavia porcellus) (P41144 whole entry): as above

Molecule Oc1ccc2c3c1O[C@H]1[C@H](OCc4ccccc4N=C=S)CC[C@@]4(O)C(C2)N(CC2CC2)CCC314 (stereo not given in full) has a Control [1] of 35%, a Control [2] of 40% and a Control [3] of 36%. For the same molecule, the Control [4] was 21%, the IC50 (Mu-type opioid receptor) was 0.8 nM and the Control [5] was 68%. For the same molecule, the Control [6] was 13%, the IC50 [7] was 8.8 nM and the Control [8] was 36%. It also gave a Control [9] of 55%, an IC50 [10] of 8.2 nM and a Control [11] of 7%. It also gave a Control [12] of 40%, a Control [13] of 47% and a Control [14] of 15%.

Molecule Oc1ccc2c3c1OC1[C@H](OCc4ccccc4)CCC4(O)C(C2)N(CC2CC2)CCC314 (stereo not given in full) has a Control [15] of 100%, an IC50 [16] of 2.9 nM and a Control [17] of 104%. For the same molecule, the Control [18] was 14%.

Oc1ccc2c3c1O[C@H]1[C@@H](O)CC[C@@]4(O)[C@@H](C2)N(CC2CC2)CC[C@]314 gave an IC50 (Mu-type opioid receptor) of 1.1 nM and an IC50 [10] of 2.6 nM.

Work on Oc1ccc2c3c1O[C@H]1[C@H](OCc4cccc(CN=C=S)c4)CC[C@@]4(O)C(C2)N(CC2CC2)CCC314 (stereo not given in full) yielded a Control [1] of 58%, an IC50 (Mu-type opioid receptor) of 19 nM and an IC50 [7] of 24 nM. For the same molecule, the Control [19] was 94%, the Control [20] was 56% and the Control [8] was 22%. The Control [9] was 73%, the IC50 [10] was 6 nM and the Control [21] was 68%.
